Reference: ChEMBL document CHEMBL4619772 (J Med Chem, 2020)
pEC50, pIC50: −log10 of the molar value.

Assays:
[1] = Metabolic stability in Sprague-Dawley rat pooled plasma assessed as parent compound remaining at 20 uM after 60 mins by HPLC analysis; assay type: ADME, cell-free; details: read-out: Stability
Summary of the method: (§1)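 Stability is reported as % of compound remaining after 60 min incubation in plasma or liver microsomes, relative to t0.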

[2] = Metabolic stability in human liver microsomes assessed as parent compound remaining after 60 mins in presence of NADPH by HPLC analysis; assay type: ADME, Microsome; details: read-out: Stability; summary of the method: as §1
Zaire ebolavirus [3] = assay: Antiviral activity against Ebola virus 1976 Mayinga infected in human HeLa cells pretreated for 1 hr followed by virus infection measured after 24 hrs by Hoechst staining-based immunofluorescence assay; assay type: functional, organism-based
[4] = Selectivity index, ratio of CC50 for human A549 cells to EC50 for HIV/EBOV-GP infected in human A549 cells; assay type: toxicity, cell-based; details: read-out: Ratio CC50/EC50
Summary of the method: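 Ratio CC50/EC50. CC50 is A549 cytotoxicity by CellTiter 96 aqueous nonradioactive cell proliferation assay.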

[5] = Inhibition of pseudotyped HIV/EBOV GP infected in human A549 cells assessed as reduction in virus entry measured after 48 hrs by luciferase reporter gene assay; assay type: cell-based, Ebolavirus; details: Orthoebolavirus, A549, 48 h
[6] = Inhibition of pseudotyped HIV/MARV GP infected in human A549 cells assessed as reduction in virus entry measured after 48 hrs by luciferase reporter gene assay; assay type: cell-based, Marburgvirus; details: Orthomarburgvirus, A549, 48 h
Cytochrome P450 3A4 [7] = target: T1, Cytochrome P450 3A4 (Homo sapiens, UniProt P08684); assay: Inhibition of recombinant human CYP3A4 expressed in baculovirus infected insect cell microsomes using fluorescent substrate in presence of NADPH by fluorescence assay; assay type: ADME
T1 sequence (P08684 whole entry): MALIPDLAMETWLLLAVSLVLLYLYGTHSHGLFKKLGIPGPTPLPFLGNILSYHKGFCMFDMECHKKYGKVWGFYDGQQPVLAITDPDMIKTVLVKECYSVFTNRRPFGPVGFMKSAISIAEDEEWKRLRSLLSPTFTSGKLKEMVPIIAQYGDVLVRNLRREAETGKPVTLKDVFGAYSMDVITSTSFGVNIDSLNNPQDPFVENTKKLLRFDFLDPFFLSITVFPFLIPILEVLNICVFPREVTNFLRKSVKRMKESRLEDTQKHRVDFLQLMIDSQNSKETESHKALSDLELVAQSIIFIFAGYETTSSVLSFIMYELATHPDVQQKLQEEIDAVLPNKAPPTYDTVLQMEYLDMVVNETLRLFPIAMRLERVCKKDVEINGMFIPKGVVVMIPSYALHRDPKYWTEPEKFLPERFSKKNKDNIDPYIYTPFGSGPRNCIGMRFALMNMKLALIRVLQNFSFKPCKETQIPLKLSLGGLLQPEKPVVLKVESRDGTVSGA
Summary of the method: (§2)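 CYP3A4 inhibition IC50 is determined with 10 μM quinidine as positive inhibitor control, from three replicates; errors are estimated <10%.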

A549 [8] = assay: Inhibition of pseudotyped HIV/MARV GP infected in human A549 cells assessed as reduction in virus entry at 12.5 uM measured after 48 hrs by luciferase reporter gene assay relative to control; assay type: cell-based; details: Marburgvirus
Summary of the method: (§3)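 Low-passage A549 cells are infected with HIV-based pseudovirions carrying EBOV or MARV GP and a luciferase reporter, with or without compound at 12.5 μM. […] Toremifene is the positive control.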

A549 [9] = assay: Inhibition of pseudotyped HIV/EBOV GP infected in human A549 cells assessed as reduction in virus entry at 12.5 uM measured after 48 hrs by luciferase reporter gene assay relative to control; assay type: cell-based; details: Ebolavirus; summary of the method: as §3
[10] = Metabolic stability in Fischer F344 rat liver microsomes assessed as parent compound remaining after 60 mins in presence of NADPH by HPLC analysis; assay type: ADME, Microsome; details: read-out: Stability; summary of the method: as §1
Marburgvirus [11] = assay: Antiviral activity against Marburg virus Lake Victoria, 2005 Angola infected in human HeLa cells pretreated for 1 hr followed by virus infection measured after 24 hrs by Hoechst staining-based immunofluorescence assay; assay type: functional, organism-based, Lake Victoria marburgvirus; details: Orthomarburgvirus, Angola2005, HeLa
[12] = Metabolic stability in human pooled plasma assessed as parent compound remaining at 20 uM after 60 mins by HPLC analysis; assay type: ADME, cell-free; details: read-out: Stability; summary of the method: as §1
[13] = Selectivity index, ratio of CC50 for human HeLa cells to EC50 for Ebola virus 1976 Mayinga in human HeLa cells; assay type: toxicity, cell-based; details: read-out: Ratio CC50/EC50
Cytochrome P450 2C9 [14] = target: T2, Cytochrome P450 2C9 (Homo sapiens, UniProt P11712); assay: Inhibition of recombinant human CYP2C9 expressed in baculovirus infected insect cell microsomes using fluorescent substrate in presence of NADPH by fluorescence assay; assay type: ADME
T2 sequence (P11712 whole entry): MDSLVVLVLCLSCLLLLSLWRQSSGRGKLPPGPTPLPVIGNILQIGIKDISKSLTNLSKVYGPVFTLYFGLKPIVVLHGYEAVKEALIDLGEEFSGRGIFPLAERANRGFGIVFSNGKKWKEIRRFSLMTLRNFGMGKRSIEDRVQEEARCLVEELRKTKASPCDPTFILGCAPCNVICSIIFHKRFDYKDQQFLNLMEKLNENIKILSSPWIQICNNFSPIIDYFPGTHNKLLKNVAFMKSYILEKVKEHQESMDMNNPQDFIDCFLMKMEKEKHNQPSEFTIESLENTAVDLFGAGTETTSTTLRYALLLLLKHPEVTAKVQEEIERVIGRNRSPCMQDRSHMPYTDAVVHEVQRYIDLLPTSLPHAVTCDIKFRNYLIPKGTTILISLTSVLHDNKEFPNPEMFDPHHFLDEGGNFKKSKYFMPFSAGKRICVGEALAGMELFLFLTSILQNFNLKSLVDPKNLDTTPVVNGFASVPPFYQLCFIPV
Summary of the method: (§4)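 CYP2C9 inhibition IC50 is determined with 30 μM sulfaphenazole as positive inhibitor control, from three replicates; errors are estimated <10%.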

Cytochrome P450 2C9 [15] = target: T2, Cytochrome P450 2C9; assay: Inhibition of recombinant human CYP2C9 expressed in baculovirus infected insect cell microsomes using vivid BOMF as substrate preincubated for 10 mins followed by substrate addition and measured after 25 mins in presence of […] by fluorescence assay; assay type: ADME; summary of the method: as §4
Cytochrome P450 3A4 [16] = target: T1, Cytochrome P450 3A4; assay: Inhibition of recombinant human CYP3A4 expressed in baculovirus infected insect cell microsomes using vivid DBOMF as substrate preincubated for 10 mins followed by substrate addition and measured after 25 mins in presence of […] by fluorescence assay; assay type: ADME; summary of the method: as §2
[17] = Selectivity index, ratio of CC50 for African green monkey Vero cells to EC50 for Ebola virus 1976 Mayinga infected in African green monkey Vero cells; assay type: toxicity; details: read-out: Ratio CC50/EC50
Zaire ebolavirus [18] = assay: Antiviral activity against Ebola virus 1976 Mayinga infected in African green monkey Vero cells pretreated for 1 hr followed by virus infection measured after 24 hrs by Hoechst staining-based immunofluorescence assay; assay type: functional, organism-based
Zaire ebolavirus [19] = assay: Antiviral activity against Ebola virus 1976 Mayinga infected in African green monkey Vero cells; assay type: functional, organism-based
Marburgvirus [20] = assay: Antiviral activity against Marburg virus Lake Victoria, 2005 Angola infected in African green monkey Vero cells; assay type: functional, organism-based, Lake Victoria marburgvirus; details: Orthomarburgvirus, Angola2005, Vero

Row | Structure (SMILES) | remaining at 1 h, 20 µM [1] | remaining at 1 h [2] | pEC50 (Zaire ebolavirus [3]) | selectivity ratio [4] | pEC50 [5] | pEC50 [6] | pIC50 (Cytochrome P450 3A4 [7]) | inhibition (A549 [8]) | inhibition (A549 [9]) | remaining at 1 h [10] | pEC50 (Marburgvirus [11]) | remaining at 1 h, 20 µM [12] | selectivity ratio [13] | pIC50 (Cytochrome P450 2C9 [14]) | pIC50 (Cytochrome P450 2C9 [15]) | pIC50 (Cytochrome P450 3A4 [16]) | selectivity ratio [17] | pEC50 (Zaire ebolavirus [18]) | pEC50 (Zaire ebolavirus [19]) | pEC50 (Marburgvirus [20])
1 | O=C(Nc1ccc(C23CC4CC(CC(C4)C2)C3)cc1)c1ccc(CN2CCOCC2)cc1 | 86% | 34% | 6.08 | 5440 | 7.74 | 5.55 | < 4.00 | 72.5% | 99% | 57% | 6.28 | 86% | 134 | 5.50 |  |  |  |  |  | 
2 | O=C(Nc1ccc(C23CC4CC(CC(C4)C2)C3)cc1)c1ccc(CN2CCCCC2)cc1 | 96% | 75% | 6.96 | 231 | 7.46 | 6.42 |  | 99% | 99.4% | 71% | 5.91 | 100% | 202 |  | < 4.00 | < 4.00 |  |  |  | 
3 | CC1CCN(c2ccc(NC(=O)c3ccc(CN4CCOCC4)cc3)cc2C(F)(F)F)CC1 | 89% | 64% | 6.51 | 2090 | 7.92 | 6.74 | < 4.00 | 92.3% | 99.3% | 75% | 6.09 | 100% | 58 | 5.30 |  |  |  |  |  | 
4 | COC(=O)c1ccc(NC(=O)c2ccc(CN3CCCCC3)cc2)cc1 | 78% | 54% | < 4.60 | 15 | 5.01 | 6.28 |  | 90.7% | 74% | 0% |  | 63% |  |  |  |  | 35 | 5.55 | > 5.00 | > 5.00
5 | O=C(Nc1ccc(SC(F)(F)F)c(Cl)c1)c1ccc(CN2CCCCC2)cc1 | 88% | 90% | 5.95 | 5 | 5.90 | 5.79 |  | 99.8% | 99.9% | 94% | 5.62 | 100% | 14 |  | 5.35 | 4.82 |  |  |  | 
